The values below come from ChEMBL document CHEMBL1158469 (J Med Chem, 2009).

Data set [1] in a line: Induction of apoptosis in human RS11846 cells after 1 to 2 days by FITC-annexin V and propidium iodide assay. The class given is functional, cell-based.
Data set [2] concerns the target Bcl-2-like protein 1 (Homo sapiens) (UniProt Q07817). As to the kind of experiment: Inhibition of Bcl-xL at 200 uM by 1D 1H NMR binding assay.
Another data set relates to NCI-H460. Put plainly: Cytotoxicity against human H460 cells assessed as cell viability after 72 hrs by ATP-LITE assay. In kind it is functional, cell-based. To be noted: NCI-H460, 72 h. The essentials: (§1)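 ATP-LITE viability readout. Seeded 24 h before dosing (H460, H1299 at 2000 cells/well; PC3 at 3000 cells/well) in 12F2 or RPMI1640 with 5 mM L-glutamine, 5% FBS and pen/strep. Fresh 5% medium added, then compounds in 0.1% DMSO final. Viability read after 72 h treatment and normalized to DMSO-treated cells.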

A short description of data set [3]: Cytotoxicity against human PC3-ML cells assessed as cell viability after 72 hrs by ATP-LITE assay. The class given is functional, cell-based. A digest of the protocol: as §1
A short description of data set [4]: Cytotoxicity against human H1299 cells assessed as cell viability after 72 hrs by ATP-LITE assay. The conditions noted are these: NCI-H1299, 72 h. In kind it is functional, cell-based. A digest of the protocol:
as §1

Data set [5] in a line: Induction of apoptosis in human BP3 cells after 1 to 2 days by FITC-annexin V and propidium iodide assay. The class given is functional, cell-based.
Data set [6] is described as follows: Stability in rat plasma after 1 hr at 37.5 degC. The class given is ADME, cell-free. To be noted: read-out: Stability. A digest of the protocol: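 Compound incubated in rat plasma for 1 h; percentage of parent remaining was reported.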
Data set [7] can be described thus: Membrane permeability assessed as drug permeation at 100 uM at pH 7.2 after 8 hrs by PAMPA. The class given is ADME. To be noted: pH 7.2, 8 h. (In general: PAMPA measures passive passage across an artificial lipid membrane.)
Data set [8] in a line: Stability in rat liver microsome at 4 uM after 1 hr. The class given is ADME. The conditions noted are these: liver microsomes, read-out: Stability. The essentials: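 Compound incubated for 1 h in rat microsomal preparations; percentage of parent remaining was reported.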

pEC50: −log10 of the molar value. Activity calls are given as the source filed them. The calls are words filed in the database; no cut-off is given here.

Bcl-2-like protein 1 (Homo sapiens), sequence (Q07817 whole entry): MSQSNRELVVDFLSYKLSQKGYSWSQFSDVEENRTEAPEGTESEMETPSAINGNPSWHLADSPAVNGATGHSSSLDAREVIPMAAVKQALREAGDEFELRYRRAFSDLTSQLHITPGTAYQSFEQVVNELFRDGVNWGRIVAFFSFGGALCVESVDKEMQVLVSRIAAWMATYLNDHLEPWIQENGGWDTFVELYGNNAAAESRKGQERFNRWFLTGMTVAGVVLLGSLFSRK

In the case of `Cc1cccc(CCNC(=O)c2c(O)c(O)cc3c(O)c(-c4c(C)cc5c(C(=O)NCCc6cccc(C)c6)c(O)c(O)cc5c4O)c(C)cc23)c1`, the pEC50 (in general, −log10 of the EC50, conventionally taken in molar units) in [1] is 5.25; with NCI-H460, 6.15. In [2], the result was Active.

Take `Cc1cc2c(Cc3ccccc3)c(O)c(O)cc2c(O)c1-c1c(C)cc2c(Cc3ccccc3)c(O)c(O)cc2c1O`: the pEC50 in data set [1] was 5.49; in the data set with NCI-H460 it was 5.92; in [3], 5.08; in [4], 5.89. Besides, the result in data set [2] was Active.

For the compound `Cc1cc2c(C(=O)NC3Cc4ccccc4C3)c(O)c(O)cc2c(O)c1-c1c(C)cc2c(C(=O)NC3Cc4ccccc4C3)c(O)c(O)cc2c1O`, the pEC50 was 5.96 in data set [5]; 5.39 in [1]; 6.03 in the data set with NCI-H460; 5.52 in data set [3]; 5.15 in [4]. In addition, the outcome in [2] was Active.

With `Cc1cc2c(CCC(C)C)c(O)c(O)cc2c(O)c1-c1c(C)cc2c(CCC(C)C)c(O)c(O)cc2c1O`, the result in [2] was Active.

As for `Cc1cc2c(C(=O)NC3CCCC3)c(O)c(O)cc2c(O)c1-c1c(C)cc2c(C(=O)NC3CCCC3)c(O)c(O)cc2c1O`, the pEC50 in data set [1] is 4.86; in the data set with NCI-H460, 5.07; in [3], 4.91; in data set [4], 5.10. In addition, the outcome in [2] was Active.

On to `CCC(NC(=O)c1c(O)c(O)cc2c(O)c(-c3c(C)cc4c(C(=O)NC(CC)c5ccccc5)c(O)c(O)cc4c3O)c(C)cc12)c1ccccc1` (stereo not drawn), for which the pEC50 was 5.38 in data set [1] and 5.82 in the data set on NCI-H460. Moreover, the result in data set [2] was Active.

Consider `Cc1cc2c(C(=O)NCCc3ccc(Cl)cc3)c(O)c(O)cc2c(O)c1-c1c(C)cc2c(C(=O)NCCc3ccc(Cl)cc3)c(O)c(O)cc2c1O`, for which the pEC50 was 6.15 in data set [5], 5.29 in data set [1] and 5.89 with NCI-H460. Further, in [2], the outcome was Active.

For the compound `Cc1cc2c(C(=O)Nc3ccc(Oc4ccccc4)cc3)c(O)c(O)cc2c(O)c1-c1c(C)cc2c(C(=O)Nc3ccc(Oc4ccccc4)cc3)c(O)c(O)cc2c1O`, the pEC50 is 4.97 in data set [1], 5.00 with NCI-H460, 5.07 in data set [3] and 4.77 in [4]. Further, the outcome in [2] was Active.

The compound `Cc1cc2c(C(=O)NCC3CC3)c(O)c(O)cc2c(O)c1-c1c(C)cc2c(C(=O)NCC3CC3)c(O)c(O)cc2c1O` showed a pEC50 in [1] of less than 5.00. The result in data set [2] was Active.

Take `Cc1cc(C)c(CNC(=O)c2c(O)c(O)cc3c(O)c(-c4c(C)cc5c(C(=O)NCc6c(C)cc(C)cc6C)c(O)c(O)cc5c4O)c(C)cc23)c(C)c1`: in data set [2], the outcome was Active.

On to `Cc1cc2c(CC(C)C)c(O)c(O)cc2c(O)c1-c1c(C)cc2c(CC(C)C)c(O)c(O)cc2c1O`, for which the outcome in data set [2] was Active.

As for `Cc1cc2c(C(=O)NCCc3ccccc3)c(O)c(O)cc2c(O)c1-c1c(C)cc2c(C(=O)NCCc3ccccc3)c(O)c(O)cc2c1O`, in data set [6], the remaining at 1 h was 63%. The logPe in data set [7] was -6.49 log cm/s. Besides, the remaining at 1 h, 4 µM in [8] came to 60%. In data set [2], the result was Active.

Regarding `Cc1cc2c(C(=O)NCc3ccccc3)c(O)c(O)cc2c(O)c1-c1c(C)cc2c(C(=O)NCc3ccccc3)c(O)c(O)cc2c1O`, the pEC50 in data set [1] is 5.03; in the data set on NCI-H460, 5.34; in data set [3] it was 4.86; in [4], 5.44. In data set [2], the outcome was Active.

As to `Cc1cc2c(C(=O)Nc3ccccc3)c(O)c(O)cc2c(O)c1-c1c(C)cc2c(C(=O)Nc3ccccc3)c(O)c(O)cc2c1O`, in [2], the outcome was Active. The negative logarithm of the EC50 (pEC50) with NCI-H460 was 5.46; in data set [4], 5.10.
